Data as given in paper PMC7127737 (Bioorganic & Medicinal Chemistry Letters, 2008).

Assays:
human CpA = target: T1, human CpA (Homo sapiens, UniProt P15085); test: Inhibition of recombinant human CpA, fluorescence assay; format: biochemical; conditions: for more potent inhibition of CpA relative to 1a: compared with 1a; for selectivity for ACE2 versus CpA: ratio of Ki Apps CpA/ACE2
T1 sequence (P15085 111-419): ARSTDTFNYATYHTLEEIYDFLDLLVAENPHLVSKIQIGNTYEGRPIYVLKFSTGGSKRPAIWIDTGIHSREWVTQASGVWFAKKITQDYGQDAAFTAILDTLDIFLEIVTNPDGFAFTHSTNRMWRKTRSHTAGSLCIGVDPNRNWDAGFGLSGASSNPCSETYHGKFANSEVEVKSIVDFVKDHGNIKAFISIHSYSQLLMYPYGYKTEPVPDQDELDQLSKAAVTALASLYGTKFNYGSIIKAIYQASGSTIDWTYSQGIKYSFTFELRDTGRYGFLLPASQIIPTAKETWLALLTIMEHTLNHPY
Method in brief: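 Recombinant human CpA (37 nM) was run with 30 μM Abz-Gly-Gly-Nph-OH, and recombinant human ACE2 (0.4 nM) with 30 μM MCA-Tyr-Val-Ala-Asp-Ala-Pro-Lys(DNP)-OH. Both used 50 mM Hepes pH 7.5, 1 μM Zn(OAc)2, 100 μM TCEP, 300 μM CHAPS and 300 mM NaCl. Compound was pre-incubated before substrate; read-out was fluorescence. Ki App is the mean of ≥2 assays; selectivity is the CpA/ACE2 Ki App ratio.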

human ACE = human ACE (Homo sapiens, UniProt P12821); test: Inhibition of recombinant human ACE, fluorescence assay; format: biochemical; conditions: ratio of Ki Apps ACE/ACE2
human ACE, sequence (P12821 30-1306): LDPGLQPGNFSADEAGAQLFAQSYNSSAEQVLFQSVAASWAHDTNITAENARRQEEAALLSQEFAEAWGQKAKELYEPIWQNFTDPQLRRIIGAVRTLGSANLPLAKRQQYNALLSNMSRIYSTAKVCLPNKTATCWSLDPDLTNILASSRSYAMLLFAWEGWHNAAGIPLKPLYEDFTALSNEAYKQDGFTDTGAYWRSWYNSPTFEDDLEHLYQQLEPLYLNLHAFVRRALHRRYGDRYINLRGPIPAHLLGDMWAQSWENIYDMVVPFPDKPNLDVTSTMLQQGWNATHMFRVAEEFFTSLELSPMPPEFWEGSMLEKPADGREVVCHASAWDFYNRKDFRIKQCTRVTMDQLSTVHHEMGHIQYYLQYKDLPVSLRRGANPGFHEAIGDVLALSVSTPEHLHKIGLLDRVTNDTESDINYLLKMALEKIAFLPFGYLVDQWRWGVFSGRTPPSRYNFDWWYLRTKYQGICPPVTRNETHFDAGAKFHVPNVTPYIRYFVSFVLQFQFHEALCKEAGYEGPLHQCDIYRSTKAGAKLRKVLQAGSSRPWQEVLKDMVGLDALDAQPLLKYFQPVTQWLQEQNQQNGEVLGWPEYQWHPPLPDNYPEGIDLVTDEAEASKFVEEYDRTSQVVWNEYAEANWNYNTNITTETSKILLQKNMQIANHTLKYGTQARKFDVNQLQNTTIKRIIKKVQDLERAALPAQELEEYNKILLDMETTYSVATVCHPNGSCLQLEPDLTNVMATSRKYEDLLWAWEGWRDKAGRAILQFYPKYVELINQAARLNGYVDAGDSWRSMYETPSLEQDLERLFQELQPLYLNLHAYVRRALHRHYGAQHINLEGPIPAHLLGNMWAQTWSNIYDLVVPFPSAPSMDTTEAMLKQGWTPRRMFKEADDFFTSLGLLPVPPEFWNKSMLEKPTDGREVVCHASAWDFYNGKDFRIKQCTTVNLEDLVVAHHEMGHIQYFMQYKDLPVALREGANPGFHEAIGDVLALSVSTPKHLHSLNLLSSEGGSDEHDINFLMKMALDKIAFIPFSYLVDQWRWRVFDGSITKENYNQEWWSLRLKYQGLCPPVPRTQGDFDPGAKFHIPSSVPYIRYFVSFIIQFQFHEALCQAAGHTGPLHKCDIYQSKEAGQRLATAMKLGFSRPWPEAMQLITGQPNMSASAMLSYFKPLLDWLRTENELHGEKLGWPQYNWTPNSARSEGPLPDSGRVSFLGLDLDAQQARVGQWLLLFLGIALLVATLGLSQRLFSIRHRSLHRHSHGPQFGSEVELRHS
Method in brief: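 Buffer: 50 mM Hepes, 300 mM NaCl, 300 μM CHAPS, 1 μM Zn(OAc)2, 100 μM TCEP, pH 7.5. Thiols were diluted from 10 mM stocks in 50% aqueous acetonitrile and pre-incubated before substrate addition. Values are means of ≥2 assays.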

human NEP = human NEP (Homo sapiens, UniProt P08473); test: Inhibition of recombinant human NEP, fluorescence assay; format: biochemical; conditions: ratio of Ki Apps NEP/ACE2
human NEP, sequence (P08473 whole entry): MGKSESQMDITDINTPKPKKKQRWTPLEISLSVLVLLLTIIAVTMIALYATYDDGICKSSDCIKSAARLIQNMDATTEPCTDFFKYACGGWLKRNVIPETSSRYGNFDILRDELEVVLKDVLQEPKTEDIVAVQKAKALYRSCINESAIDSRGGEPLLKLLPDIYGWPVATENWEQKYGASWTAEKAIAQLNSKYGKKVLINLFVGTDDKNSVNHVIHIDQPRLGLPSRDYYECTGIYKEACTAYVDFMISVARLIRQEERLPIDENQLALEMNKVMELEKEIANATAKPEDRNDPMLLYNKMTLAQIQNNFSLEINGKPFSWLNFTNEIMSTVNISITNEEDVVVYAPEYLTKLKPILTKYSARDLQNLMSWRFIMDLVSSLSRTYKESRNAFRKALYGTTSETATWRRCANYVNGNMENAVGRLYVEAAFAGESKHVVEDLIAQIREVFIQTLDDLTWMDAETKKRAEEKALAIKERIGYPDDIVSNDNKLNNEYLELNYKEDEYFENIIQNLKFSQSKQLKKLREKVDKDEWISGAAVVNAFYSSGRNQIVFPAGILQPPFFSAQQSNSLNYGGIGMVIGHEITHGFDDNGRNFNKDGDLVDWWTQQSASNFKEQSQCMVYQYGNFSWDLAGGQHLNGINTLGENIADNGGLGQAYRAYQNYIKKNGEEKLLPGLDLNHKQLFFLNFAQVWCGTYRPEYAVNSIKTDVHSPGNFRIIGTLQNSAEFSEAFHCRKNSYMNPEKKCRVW
Method in brief: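 Fluorescence protease assays, both in 50 mM Hepes pH 7.5 with 1 μM Zn(OAc)2, 100 μM TCEP, 300 μM CHAPS and 300 mM NaCl. NEP: recombinant human enzyme (0.15 nM) with 2 μM FAM-[…]TAMRA)-NH2. ACE2: recombinant human enzyme (0.4 nM) with 30 μM MCA-Tyr-Val-Ala-Asp-Ala-Pro-Lys(DNP)-OH. Compound was pre-incubated before substrate. Ki App is the mean of ≥2 assays; the NEP/ACE2 ratio gives selectivity.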

ACE2 = conditions: read-out: ACE2 IC50; reversible inhibitor; cited from earlier work

| SMILES | more potent inhibition of CpA relative to 1a (human CpA) [fold] | selectivity for ACE2 versus CpA (human CpA) [fold] | selectivity for ACE2 versus ACE (human ACE) [fold] | selectivity for ACE2 versus NEP (human NEP) [fold] | IC50 (ACE2) [nM] |
| --- | --- | --- | --- | --- | --- |
| CC[C@@H](C)[C@H](S)C(=O)N[C@@H](Cc1ccccc1)C(=O)O [1d, N-[(2S,3R)-2-Mercapto-3-methylpentanoyl]-L-phenylalanine] | > 10 |  |  |  |  |
| CC[C@@H](C)[C@H](S)C(=O)N[C@@H](Cc1ccc(OCc2ccc(F)c(F)c2)cc1)C(=O)O [1r, O-[(3,4-Difluorophenyl)methyl]-N-[(2S,3R)-2-mercapto-3-methylpentanoyl]-L-tyrosine] |  | > 750 | > 750 | > 750 |  |
| CC[C@@H](C)[C@H](S)C(=O)N[C@@H](Cc1ccc(O)cc1)C(=O)O [1e, N-[(2S,3R)-2-Mercapto-3-methylpentanoyl]-L-tyrosine] | > 10 |  |  |  |  |
| CC(C)C[C@H](N[C@@H](Cc1cncn1Cc1cc(Cl)cc(Cl)c1)C(=O)O)C(=O)O [MLN-4760] |  |  |  |  | 0.44 |
| CC[C@@H](C)[C@H](S)C(=O)N[C@@H](Cc1cccc2ccccc12)C(=O)O [1f, N-[(2S,3R)-2-Mercapto-3-methylpentanoyl]-3-(1-naphthalenyl)-L-alanine] |  | > 100 | > 100 |  |  |

Now from value to compound, other results behind:

| more potent inhibition of CpA relative to 1a (human CpA) [fold] | selectivity for ACE2 versus CpA (human CpA) [fold] | selectivity for ACE2 versus ACE (human ACE) [fold] | selectivity for ACE2 versus NEP (human NEP) [fold] | SMILES | IC50 (ACE2) [nM] |
| --- | --- | --- | --- | --- | --- |
|  | > 100 | > 100 | 5 | CC[C@@H](C)[C@H](S)C(=O)N[C@@H](Cc1ccc(Oc2ccccc2)cc1)C(=O)O [1l, N-[(2S,3R)-2-Mercapto-3-methylpentanoyl]-O-phenyl-L-tyrosine] |  |
|  | > 100 | > 100 |  | CC[C@@H](C)[C@H](S)C(=O)N[C@@H](Cc1ccccc1Oc1ccccc1)C(=O)O [1j, N-[(2S,3R)-2-Mercapto-3-methylpentanoyl]-2-(phenyloxy)-L-phenylalanine] |  |
|  | > 100 | > 100 | 14 | CC[C@@H](C)[C@H](S)C(=O)N[C@@H](Cc1cccc(Oc2ccccc2)c1)C(=O)O [1k, N-[(2S,3R)-2-Mercapto-3-methylpentanoyl]-3-(phenyloxy)-L-phenylalanine] |  |
|  | > 100 | > 100 |  | CC[C@@H](C)[C@H](S)C(=O)N[C@@H](Cc1ccc2ccccc2c1)C(=O)O [1g, N-[(2S,3R)-2-Mercapto-3-methylpentanoyl]-3-(2-naphthalenyl)-L-alanine] |  |
